The list is not random: actives were taken first. Their share in the collection is about 1.9%.
ARFGAP1 inh – inhibitors of rat ARFGAP1 GAP activity, primary screen, biochemical, fluorescence polarization, GDP tracer. Arfgap1-stimulated ARF1 GTP hydrolysis, GDP FP detection. inhibition, % at 16.5 µM. hit rate 0.26% among 360,000. AID 651572, 2012;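 active = inhibition above a per-plate limit, mean inhibition of low control wells plus 3 SD, cut at about 25% in these data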
Target sequence (Q62848 1-136 limits assumed): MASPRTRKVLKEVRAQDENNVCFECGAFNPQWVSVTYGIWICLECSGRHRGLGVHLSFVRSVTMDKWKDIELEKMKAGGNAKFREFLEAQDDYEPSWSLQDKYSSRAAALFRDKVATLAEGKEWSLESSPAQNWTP
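Repeats: one replicate per compound; assay system: rat Arfgap1 catalytic domain, aa 1-136; times: enzyme reaction 120 min at 25 °C after 20 min preincubation; detection: FP of antibody-bound GDP Alexa 633 tracer, ex 620/em 688 nm; benchmarks: high control wells lacking Arfgap1, low control full reaction with DMSO; reagent: human ARF1(Δ1-17)-GTP substrate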
ASAP1 GAP inh – inhibitors of human ASAP1 ArfGAP activity, primary screen, biochemical, fluorescence polarization | inhibition, % at 16.5 µM | ASAP1-stimulated ARF1 GTP hydrolysis, GDP FP detection | Arf-GAP with SH3 domain, ANK repeat and PH domain-containing protein 1 (Homo sapiens), … | AID 624377, 2012 | hit rate 0.19% among 360,000; in the data active = inhibition above about 25%
Rtt109 Vps75 – inhibitors of C. albicans Rtt109/Vps75 HAT, primary screen, biochemical, ThioGlo CoA-SH fluorescence, plate reader | Histone acetyltransferase RTT109 (Candida albicans (strain SC5314 / ATCC MYA-2876)), … | purified Rtt109/Vps75, 4 h | inhibition, % at 34.9 µM | hit rate 0.16% among 330,000 | AID 540336, 2011;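 active = inhibition of at least 50% in every replicate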
Target sequence (Q5AAJ8 whole entry, looked up): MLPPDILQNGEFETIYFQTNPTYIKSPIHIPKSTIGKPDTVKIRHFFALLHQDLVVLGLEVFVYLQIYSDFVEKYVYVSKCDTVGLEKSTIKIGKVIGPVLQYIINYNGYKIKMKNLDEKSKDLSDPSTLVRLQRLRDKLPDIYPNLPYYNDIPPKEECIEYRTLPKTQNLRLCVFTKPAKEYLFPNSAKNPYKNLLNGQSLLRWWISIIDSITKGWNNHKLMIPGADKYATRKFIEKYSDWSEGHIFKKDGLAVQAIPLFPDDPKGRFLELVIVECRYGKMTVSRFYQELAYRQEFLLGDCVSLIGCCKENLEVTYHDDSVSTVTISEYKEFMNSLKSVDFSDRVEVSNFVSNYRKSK
Efflux pump mplx – inhibitors of Candida efflux pumps in yeast, primary screen, S. cerevisiae, Nile Red, multiplex. inhibition, % at 10 µM. S. cerevisiae Candida pump triplex. AID 485275, 2010. hit rate 0.44% among 330,000;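 active = plate passing quality check with inhibition over a set limit, or well fluorescence over plate mean plus 4 SD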;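 note: Nile Red retained in pooled yeast measured as flow cytometry median fluorescence; higher means more Nile Red kept so more efflux inhibition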
FGF22 binding – binders of human FGF22 protein, primary screen, FGF22 synaptogenesis inhibitor project, biophysical, thermal shift, single point | Fibroblast growth factor 22 (Homo sapiens), Q9HCT0 | recombinant FGF22 thermal shift, SYPRO orange fluorescence; percent of sucrose octasulfate shift, DMSO zero | activity (Tm shift, normalised), % at 9.99 µM | hit rate 1.5% among 340,000 | AID 651658, 2012;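 active = mean Tm shift, scaled 0 neutral to 100 positive control, at about 1.3% or above, every replicate too, limit read from the data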
Target sequence (Q9HCT0 whole entry, looked up): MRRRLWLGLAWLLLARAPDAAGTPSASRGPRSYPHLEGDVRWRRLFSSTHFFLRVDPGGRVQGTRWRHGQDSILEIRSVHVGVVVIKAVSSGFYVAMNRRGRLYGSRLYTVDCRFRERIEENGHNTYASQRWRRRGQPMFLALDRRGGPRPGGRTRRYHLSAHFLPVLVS
Cmpd fluor yeast – flagged as fluorescent in efflux inhibitor counter-screen | shares compounds with Efflux pump mplx | fluorescence ratio to DMSO, % at 10 µM | S. cerevisiae AD/pABC3, compound fluorescence, flow cytometry | hit rate 4% among 1,700;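 active = fluorescence ratio to DMSO above its plate's cutoff, the plate mean ratio plus 5 SD, cut at about 210% in these data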;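 note: unstained yeast with no Nile Red so the signal is compound autofluorescence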
CaMdr1 efflux inh – inhibitors of Candida albicans Mdr1 efflux, confirmation, flow cytometry, singleplex, Cherry Pick1 set. shares compounds with Efflux pump mplx. S. cerevisiae AD/CaMDR1, Nile Red efflux. inhibition, % at 10 µM. hit rate 1% among 1,700; in the data active = inhibition above about 26%;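 note: higher means more Nile Red retained so more efflux inhibition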
CaCdr2 efflux inh – inhibitors of Candida albicans Cdr2 efflux pump, confirmation, S. cerevisiae AD/CaCDR2, flow cytometry, cherry pick 1, singleplex; shares compounds with Efflux pump mplx; Nile Red retention; Nile Red retention ratio vs DMSO, % at 10 µM; hit rate 4% among 1,700; AID 588520, 2011; in the data active = Nile Red retention ratio vs DMSO above about 190%;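 note: higher ratio means more blocking of Cdr2 efflux of the dye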
Cdr1 pump inh – inhibitors of Candida albicans Cdr1 efflux pump, confirmation, S. cerevisiae AD/CaCDR1, flow cytometry, cherry pick 1, singleplex; shares compounds with Efflux pump mplx; Nile Red efflux; inhibition, % at 10 µM; hit rate 1% among 1,700; AID 588522, 2011;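 active = inhibition above the screen-wide mean plus twice its standard deviation, cut at about 32% in these data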
Numbers stand for hits; - = inactive; . = not tested or not shown; + = active, no number.

SMILES	ARFGAP1 inh	ASAP1 GAP inh	Rtt109 Vps75	Efflux pump mplx	FGF22 binding	Cmpd fluor yeast	CaMdr1 efflux inh	CaCdr2 efflux inh	Cdr1 pump inh
O=C(Nc1ccc(S(=O)(=O)Nc2ccccn2)cc1)c1cccc(Br)c1	-	-	-	6.2	-	-	-	-	-
O=C1/C(=C/c2ccccn2)SC(=S)N1Nc1ncc(C(F)(F)F)cc1Cl	-	-	-	.	-	-	-	-	-
COC(=O)CN1C(=S)N(c2ccc(Cl)cc2)C(=O)C1CC(=O)Nc1ccc(Cl)cc1 (stereo unspecified)	-	-	-	0.5	.	-	-	-	-
Nc1c(C(=O)NCCc2ccccc2)nnn1Cc1ccc(Cl)cc1	-	-	-	-	.	.	.	.	.
CCCCc1nnc(NC(=O)COc2ccc3c(C)cc(=O)oc3c2)s1	-	-	.	-	-	-	-	-	-
O=C(O)c1ccc(NC2=C/C(=N/S(=O)(=O)c3cccs3)c3ccccc3C2=O)cc1	-	-	.	.	-	.	.	.	.
CCOC(=O)c1c(NC(=O)Cn2nc(C(=O)O)c3ccccc3c2=O)sc2c1CCC(C)C2 (stereo unspecified)	-	-	-	0.5	-	-	-	-	-
CCOC(=O)c1ccccc1NS(=O)(=O)c1ccccc1F	-	-	-	5.9	.	-	-	-	-
Cc1cccc(C)c1OCc1cc(C(=O)N2CCNC(=O)C2)no1	-	-	-	-	-	-	-	-	-
CC(=O)Nc1nc(C)cs1	-	-	-	-	-	.	.	.	.
CCOC(=O)c1c(NC(=O)COC(=O)c2ccncc2)sc(C)c1C	-	-	-	0.5	-	-	-	-	-
COc1ccc(C(c2nnnn2CC2CCCO2)N2CCN(c3ccc(F)cc3)CC2)cc1 (stereo unspecified)	-	-	-	-	.	.	.	.	.
CC(C)NC(=O)C(=O)Nc1cc2c3c(c1)CCC(=O)N3CCC2	-	-	-	-	-	.	.	.	.
C[C@@H]1CN([C@H](C)CO)C(=O)c2cc(NC(=O)Cc3cn(C)c4ccccc34)ccc2O[C@H]1CN(C)Cc1ccc(C(=O)Nc2ccccc2N)cc1	.	.	.	.	-	.	.	.	.
CC(=O)OCCCNc1cc(Sc2ccc(C)cc2)c2nonc2c1[N+](=O)[O-]	-	-	-	13	.	-	-	-	-
C=C[C@](C)(CC[C@@]1(C)C(C)CC(OC2OC(C)C(OC3OC(COC(C)=O)C(O)C(O)C3O)C(O)C2O)[C@@]2(C)C(C)=CCCC12)OC1OC(C)C(O[C@@H]2O[C@@H](C)C(O)C(O)[C@H]2O)C(O)C1O (stereo partly specified)	.	.	-	1.4	.	-	-	-	-
COc1nc(NC23CC4CC(CC(C4)C2)C3)nc(OC)n1	-	-	-	0.5	.	-	-	-	-
O=C(CSS(=O)(=O)O)N1CCN(C(=O)c2ccoc2)CC1	-	-	-	-	-	.	.	.	.
CCCCN(C)CCCNC(=O)c1cn(CC)c2ccc(S(=O)(=O)N3CCc4ccccc4C3)cc2c1=O	-	-	-	-	-	.	.	.	.
O=C(O)c1ccc2ncsc2c1	-	-	-	-	-	.	.	.	.
O=C1N=c2ccccc2=C1c1sc(=S)n(-c2ccc(O)cc2)c1O	-	-	-	-	-	.	.	.	.
CC(C)CNC(=O)NC(=O)COc1ncnc2sccc12	-	-	-	-	.	.	.	.	.
Cc1ccc(C(C)(C)C)cc1S(=O)(=O)N1CCC(C(=O)N2CCN(c3ccc(O)cc3)CC2)CC1	-	-	-	0.8	-	-	-	-	-
COc1ccc2cc(CN(CC3CCCO3)C(=S)Nc3ccccc3)c(=O)[nH]c2c1 (stereo unspecified)	-	-	-	-	-	.	.	.	.
CC(=O)Nc1ccc(-c2cn3cc(C)ccc3n2)cc1	-	-	-	6.5	.	-	-	-	-
SMILES	ARFGAP1 inh	ASAP1 GAP inh	Rtt109 Vps75	Efflux pump mplx	FGF22 binding	Cmpd fluor yeast	CaMdr1 efflux inh	CaCdr2 efflux inh	Cdr1 pump inh
O=C(COc1coc(CN2CCc3ccccc32)cc1=O)Nc1cccc(F)c1	-	-	-	-	-	.	.	.	.
O=C(OCC(=O)c1ccccc1Cl)c1cnccn1	-	-	-	14	.	-	-	-	-
Cc1cc(C)n2nc(C(=O)Nc3c(C)nn(Cc4ccc(F)cc4)c3C)cc2n1	-	-	-	-	-	.	.	.	.
COc1ccc(CC(=O)OCC(=O)NC(=O)NC23CC4CC(CC(C4)C2)C3)cc1	-	-	-	0.7	.	-	-	-	-
COCC(=O)N(C)C[C@@H]1Oc2cc(-c3ccc(C)cc3)ccc2S(=O)(=O)N([C@H](C)CO)C[C@H]1C	.	.	.	.	-	.	.	.	.
O=C1/C(=C/c2ccc(F)cc2)SC(=S)N1Nc1ncc(C(F)(F)F)cc1Cl	-	-	-	-	.	-	-	-	-
C[C@@H]1CN([C@H](C)CO)C(=O)c2cc(Br)cnc2O[C@@H]1CN(C)C(=O)Nc1cccc(F)c1	-	-	.	.	-	.	.	.	.
CCOc1ccc(/C=N/n2c(C)nnc2C)cc1OC	-	-	-	-	-	.	.	.	.
C[C@H]1O[C@@H](O[C@H]2CC[C@@]3(C)C(CC[C@]4(C)C3C=CC3=C5CC(C)(C)CC[C@]5(CO)[C@H](O)C[C@]34C)[C@]2(C)CO)[C@H](O)[C@@H](O[C@@H]2O[C@H](CO)[C@@H](O)[C@H](O)[C@H]2O)[C@H]1O (stereo partly specified)	-	-	-	1.7	-	-	-	-	-
O=C(O)CCCN1C(=O)/C(=C/c2ccc(-c3nc4ccccc4s3)o2)SC1=S	-	-	-	-	.	219.8	-	+	-
CC(C)Sc1cc(N2CCCC2)nc(-c2ccccc2)n1	-	-	-	-	.	.	.	.	.
COc1ccc(C(=O)NCc2ccc3c(c2)OCO3)cc1S(=O)(=O)N(C)Cc1ccccc1	-	-	-	7.6	.	-	-	-	-
CN(C)CCCN(Cc1cc2cc3c(cc2[nH]c1=O)OCO3)C(=S)Nc1cccc(Cl)c1	-	-	-	-	-	.	.	.	.

Screening results: PubChem BioAssay, several laboratories
